This note sets out measurements from ChEMBL document CHEMBL4184285, “Antibacterial activities of mono-, di- and tri-substituted triphenylamine-based phosphonium ionic liquids” (Bioorg Med Chem Lett, 2018).

Structures are written as SMILES. Where only a bound is given, the exact number is not on record here.

One data set concerns Pseudomonas aeruginosa. The data set is described as follows: Antibacterial activity against Pseudomonas aeruginosa CIP100720 after 18 to 24 hrs by broth dilution method. The class given is functional. A general note: Broth dilution looks for growth in wells or tubes with falling amounts of substance.
Another data set deals with Acinetobacter baumannii. The data set is described as follows: Antibacterial activity against Acinetobacter baumannii ATCC 19606 after 18 to 24 hrs by broth dilution method. Conditions: ATCC 19606 = CIP 70.34 = JCM 6841. The class given is functional.
The subject of data set [1] is Staphylococcus aureus. Nature of the data set: Antibacterial activity against Staphylococcus aureus CIP 7625 after 18 to 24 hrs by broth dilution method. It counts as functional.
Another data set has as its system HepG2. The data set is described as follows: Cytotoxicity against human HepG2 cells assessed as reduction in cell viability after 24 hrs by WST1 assay. It counts as cell-based. Conditions: hepg2, 24 h. An outline of the steps: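 Human hepatocyte HepG2 cultures were exposed to test material. IC50 was taken as the concentration giving a 50% decrease in cell respiration relative to the untreated control culture.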

For another data set, the system named is Enterococcus faecium. Nature of the data set: Antibacterial activity against Enterococcus faecium DSMZ 20477 after 18 to 24 hrs by broth dilution method. It counts as functional.
In data set [2] the test system is Staphylococcus aureus. The data set is described as follows: Antibacterial activity against Staphylococcus aureus SA1199B over-expressing NorA after 18 to 24 hrs by broth dilution method. It counts as functional.
Another data set relates to Escherichia coli. Nature of the data set: Antibacterial activity against Escherichia coli CIP54.8 after 18 to 24 hrs by broth dilution method. The class given is functional.
The subject of a further data set is Klebsiella aerogenes. The data set is described as follows: Antibacterial activity against Enterobacter aerogenes ATCC 13048 after 18 to 24 hrs by broth dilution method. The class given is functional.
Another data set concerns Klebsiella pneumoniae. The data set is described as follows: Antibacterial activity against Klebsiella pneumoniae CIP82.91 after 18 to 24 hrs by broth dilution method. It counts as functional.
The subject of data set [3] is Staphylococcus aureus. The data set is described as follows: Antibacterial activity against Staphylococcus aureus SA1199 after 18 to 24 hrs by broth dilution method. It counts as functional.

As a reminder, the MIC is the lowest concentration that inhibits growth of the organism. Low readings indicate a more susceptible organism, high ones a less susceptible organism.

Take `CCCCCC[P+](CCCCCC)(CCCCCC)CCCCCCOCc1ccc(N(c2ccccc2)c2ccccc2)cc1.[Cl-]`: the MIC in the data set on Pseudomonas aeruginosa is 16 µg/mL; against Acinetobacter baumannii it was over 64 µg/mL; in the data set with Staphylococcus aureus [1], 2 µg/mL; with Enterococcus faecium, 4 µg/mL; against Staphylococcus aureus [2], 2 µg/mL; against Escherichia coli, over 64 µg/mL. Further, the MIC is over 64 µg/mL against Klebsiella aerogenes, over 64 µg/mL against Klebsiella pneumoniae and 2 µg/mL with Staphylococcus aureus [3]. The Activity with HepG2 stood at 0.09%.

For the compound `CCCCCCCC[P+](CCCCCCCC)(CCCCCCCC)CCCCCCOCc1ccc(N(c2ccccc2)c2ccccc2)cc1.[Cl-]`, the MIC with Pseudomonas aeruginosa was over 64 µg/mL; with Acinetobacter baumannii, over 64 µg/mL; in the data set with Staphylococcus aureus [1], 8 µg/mL; with Enterococcus faecium, 16 µg/mL; in the data set on Staphylococcus aureus [2] it was 8 µg/mL; with Escherichia coli, over 64 µg/mL. Also, the figures for the MIC in the data set with Klebsiella aerogenes, in the data set with Klebsiella pneumoniae and against Staphylococcus aureus [3] were over 64 µg/mL, over 64 µg/mL and 8 µg/mL, respectively.

For the compound `CCCCCC[P+](CCCCCC)(CCCCCC)CCCCCCOCc1ccc(N(c2ccccc2)c2ccccc2)cc1.[Br-]`, the MIC against Pseudomonas aeruginosa was 64 µg/mL; against Acinetobacter baumannii it was 64 µg/mL; with Staphylococcus aureus [1] it was 2 µg/mL; in the data set with Enterococcus faecium, 4 µg/mL; with Staphylococcus aureus [2] it was 2 µg/mL; in the data set with Escherichia coli it was over 64 µg/mL. In addition, the MIC is over 64 µg/mL against Klebsiella aerogenes, 64 µg/mL against Klebsiella pneumoniae and 2 µg/mL against Staphylococcus aureus [3].

In the case of `CCCCCC[P+](CCCCCC)(CCCCCC)CCCCCCOCc1ccc(N(c2ccc(COCCCCCC[P+](CCCCCC)(CCCCCC)CCCCCC)cc2)c2ccc(COCCCCCC[P+](CCCCCC)(CCCCCC)CCCCCC)cc2)cc1.[Cl-].[Cl-].[Cl-]`, the MIC is over 64 µg/mL with Pseudomonas aeruginosa; 16 µg/mL in the data set with Acinetobacter baumannii; 2 µg/mL with Staphylococcus aureus [1]; 4 µg/mL with Enterococcus faecium; 2 µg/mL in the data set on Staphylococcus aureus [2]; 32 µg/mL in the data set on Escherichia coli. The values for the MIC in the data set with Klebsiella aerogenes, in the data set with Klebsiella pneumoniae and against Staphylococcus aureus [3] were 64 µg/mL, 16 µg/mL and 2 µg/mL, respectively. In addition, the Activity in the data set on HepG2 was found to be 4.28%.

As to `CCCC[P+](CCCC)(CCCC)CCCCCCOCc1ccc(N(c2ccccc2)c2ccccc2)cc1.[Cl-]`, the minimal inhibitory concentration (MIC) in the data set with Pseudomonas aeruginosa worked out at 32 µg/mL; against Acinetobacter baumannii, 16 µg/mL; against Staphylococcus aureus [1], 1 µg/mL; in the data set on Enterococcus faecium it was 1 µg/mL; in the data set with Staphylococcus aureus [2], 0.5 µg/mL; against Escherichia coli, 16 µg/mL. Moreover, the MIC is 16 µg/mL against Klebsiella aerogenes, 16 µg/mL against Klebsiella pneumoniae and 0.5 µg/mL with Staphylococcus aureus [3].

As to `CCCCCC[P+](CCCCCC)(CCCCCC)CCCCCCOCc1ccc(N(c2ccccc2)c2ccc(COCCCCCC[P+](CCCCCC)(CCCCCC)CCCCCC)cc2)cc1.[Cl-].[Cl-]`, the MIC in the data set on Pseudomonas aeruginosa stood at 64 µg/mL; against Acinetobacter baumannii it was 16 µg/mL; in the data set with Staphylococcus aureus [1] it was 2 µg/mL; in the data set with Enterococcus faecium, 2 µg/mL; against Staphylococcus aureus [2], 2 µg/mL; in the data set on Escherichia coli it was 32 µg/mL. For the same compound, the MIC in the data set on Klebsiella aerogenes is over 64 µg/mL; in the data set with Klebsiella pneumoniae, 16 µg/mL; against Staphylococcus aureus [3], 2 µg/mL. Moreover, in the data set on HepG2, the Activity was determined as 4.16%.

In the case of `CCCCCC[P+](CCCCCC)(CCCCCC)CCCCCCCCCCOCc1ccc(N(c2ccccc2)c2ccccc2)cc1.[Br-]`, the MIC in the data set with Pseudomonas aeruginosa amounted to 64 µg/mL; in the data set on Acinetobacter baumannii, 16 µg/mL; with Staphylococcus aureus [1], 2 µg/mL; with Enterococcus faecium, 8 µg/mL; in the data set on Staphylococcus aureus [2] it was 2 µg/mL; in the data set on Escherichia coli, 32 µg/mL. The MIC in the data set with Klebsiella aerogenes is over 64 µg/mL; against Klebsiella pneumoniae, 32 µg/mL; against Staphylococcus aureus [3], 1 µg/mL.
